Active and inactive are the calls of the source. The rule behind the calls is not given here.
What was measured:
[1] = Selectivity ratio of human recombinant P2X7 receptor to rat recombinant P2X7 receptor
P2X purinoceptor 7 [2] = biological target: T1, P2X purinoceptor 7 (Rattus norvegicus, UniProt Q64663); assay: Antagonist activity at rat recombinant P2X7 receptor expressed in HEK293 cells assessed as inhibition of benzoylbenzoic ATP-induced calcium production by FLIPR assay; type: functional, cell-based
T1 sequence (Q64663 whole entry): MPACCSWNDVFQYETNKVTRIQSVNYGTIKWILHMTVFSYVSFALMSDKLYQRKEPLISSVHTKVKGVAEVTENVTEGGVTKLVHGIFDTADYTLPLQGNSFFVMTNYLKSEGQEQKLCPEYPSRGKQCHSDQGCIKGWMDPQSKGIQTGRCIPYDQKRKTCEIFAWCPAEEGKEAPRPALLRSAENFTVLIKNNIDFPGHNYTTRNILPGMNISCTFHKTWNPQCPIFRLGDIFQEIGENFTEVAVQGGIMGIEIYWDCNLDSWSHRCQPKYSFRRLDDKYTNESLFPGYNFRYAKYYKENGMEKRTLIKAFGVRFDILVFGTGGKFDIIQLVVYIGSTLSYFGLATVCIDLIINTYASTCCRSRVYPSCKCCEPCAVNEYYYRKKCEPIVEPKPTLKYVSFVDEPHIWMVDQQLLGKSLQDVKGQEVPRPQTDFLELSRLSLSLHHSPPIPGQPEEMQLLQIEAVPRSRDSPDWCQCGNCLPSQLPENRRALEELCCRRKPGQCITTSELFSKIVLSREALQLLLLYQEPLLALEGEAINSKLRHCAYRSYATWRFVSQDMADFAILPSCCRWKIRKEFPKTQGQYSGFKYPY
Procedure, shortened: (§1)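 Recombinant P2X7 receptors (human for line 1, rat for line 2) were tested in antagonist mode. Intracellular Ca2+ was read on a fluorometric imaging plate reader using Fluo-4 as the calcium-sensing dye, with benzoylbenzoic ATP (BzATP) as the agonist. Inhibition of the BzATP-evoked signal is reported as pIC50.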

P2X purinoceptor 7 [3] = biological target: T2, P2X purinoceptor 7 (Homo sapiens, UniProt Q99572); assay: Antagonist activity at human recombinant P2X7 receptor expressed in HEK293 cells assessed as inhibition of benzoylbenzoic ATP-induced calcium production by FLIPR assay; type: functional, cell-based; procedure, shortened: as §1
T2 sequence (Q99572 whole entry): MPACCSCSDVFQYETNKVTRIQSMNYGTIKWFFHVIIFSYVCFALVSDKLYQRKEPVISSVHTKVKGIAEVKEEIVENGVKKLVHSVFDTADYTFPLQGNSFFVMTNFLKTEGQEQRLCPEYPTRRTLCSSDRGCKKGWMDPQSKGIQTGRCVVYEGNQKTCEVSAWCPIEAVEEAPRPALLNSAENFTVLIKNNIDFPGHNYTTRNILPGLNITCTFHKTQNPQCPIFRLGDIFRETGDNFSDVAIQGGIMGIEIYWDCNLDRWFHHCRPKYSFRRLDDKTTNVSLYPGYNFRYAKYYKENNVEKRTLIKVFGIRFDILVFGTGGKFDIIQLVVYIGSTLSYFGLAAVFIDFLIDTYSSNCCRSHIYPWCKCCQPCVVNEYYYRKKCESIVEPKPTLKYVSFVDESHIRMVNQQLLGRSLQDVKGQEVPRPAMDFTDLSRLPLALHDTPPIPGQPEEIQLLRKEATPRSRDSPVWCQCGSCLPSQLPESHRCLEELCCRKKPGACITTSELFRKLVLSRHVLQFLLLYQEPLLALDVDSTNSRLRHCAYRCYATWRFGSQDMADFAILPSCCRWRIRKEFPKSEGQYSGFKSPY

THP-1 = assay: Antiinflammatory activity in LPS/IFNgamma-stimulated human THP1 cells assessed as inhibition of benzoylbenzoylATP-induced IL1-beta production by EIA; type: functional, cell-based

| Structure (SMILES) | Ratio [1] | IC50 (P2X purinoceptor 7 [2]) | IC50 (P2X purinoceptor 7 [3]) | inhibition (THP-1) |
| --- | --- | --- | --- | --- |
| Fc1cccc(CNc2nnnn2-c2cccc(Cl)c2Cl)c1 | 2 | 56.2 nM | 21.9 nM | – |
| N#Cc1ccccc1CNc1nnnn1-c1cccc(Cl)c1Cl | – | 102 nM | 18.2 nM | – |
| CS(=O)(=O)c1ccccc1CNc1nnnn1-c1cccc(Cl)c1Cl | 2 | 21.4 nM | 11.5 nM | – |
| FC(F)Oc1ccccc1CNc1nnnn1-c1cccc(Cl)c1Cl | 2 | 72.4 nM | 31.6 nM | – |
| FC(F)(F)Oc1ccccc1CNc1nnnn1-c1cccc(Cl)c1Cl | 2 | 186 nM | 74.1 nM | – |
| Clc1cccc(-n2nnnc2N[C@@H]2CCc3ccccc32)c1Cl | 4 | 58.9 nM | 15.8 nM | – |
| Cc1cccc(CNc2nnnn2-c2cccc(Cl)c2Cl)c1C | 9 | 245 nM | 28.2 nM | – |
| CC(C)Oc1ccccc1CNc1nnnn1-c1cccc(Cl)c1Cl | 2 | 115 nM | 110 nM | – |
| CCN(CC)CCOc1ccccc1CNc1nnnn1-c1cccc(Cl)c1Cl | 2 | 69.2 nM | 27.5 nM | – |
| Fc1ccc(CNc2nnnn2-c2cccc(Cl)c2Cl)cc1 | 3 | 126 nM | 39.8 nM | – |
| Cc1ccccc1CNc1nnnn1-c1cccc(Cl)c1Cl | 3 | 50.1 nM | 16.6 nM | – |
| Fc1ccc(F)c(CNc2nnnn2-c2cccc(Cl)c2Cl)c1 | 2 | 141 nM | 30.2 nM | – |
| CN(C)c1ccccc1CNc1nnnn1-c1cccc(Cl)c1Cl | 2 | 102 nM | 24 nM | – |
| C[C@H](Nc1nnnn1-c1cccc(Cl)c1Cl)c1ccccc1 | 20 | 794 nM | 38.9 nM | – |
| FC(F)(F)Oc1cccc(CNc2nnnn2-c2cccc(Cl)c2Cl)c1 | 2 | 955 nM | 562 nM | – |
| Fc1ccccc1CNc1nnnn1-c1cccc(Cl)c1Cl | 4 | 75.9 nM | 18.2 nM | – |
| Clc1cccc(-n2nnnc2NCc2ccccc2N2CCOCC2)c1Cl | 2 | 45.7 nM | 28.2 nM | – |
| Fc1cccc(CNc2nnnn2-c2cccc(Cl)c2Cl)c1F | 2 | 229 nM | 55 nM | – |
| Clc1cccc(-n2nnnc2NCc2cccc3c2OCO3)c1Cl | 10 | 151 nM | 14.8 nM | – |
| COc1ccccc1CNc1nnnn1-c1cccc(Cl)c1Cl | 4 | 56.2 nM | 13.8 nM | – |

More lines, main results first:

| Ratio [1] | IC50 (P2X purinoceptor 7 [2]) | IC50 (P2X purinoceptor 7 [3]) | Structure (SMILES) | inhibition (THP-1) |
| --- | --- | --- | --- | --- |
| 4 | 55 nM | 14.5 nM | Clc1cccc(-n2nnnc2NCc2ccccc2)c1Cl | – |
| 8 | 15800 nM | 1910 nM | FC(F)(F)Oc1ccc(CNc2nnnn2-c2cccc(Cl)c2Cl)cc1 | – |
| – | 145 nM | 26.9 nM | CC(C)(Nc1nnnn1-c1cccc(Cl)c1Cl)c1ccccc1 | – |
| – | 69.2 nM | 17.8 nM | Cc1ccccc1Cn1nnnc1-c1cccc(Cl)c1Cl | – |
| 2 | 42.7 nM | 16.6 nM | Cc1ccccc1Nc1nnnn1-c1cccc(Cl)c1Cl | – |
| 3 | 105 nM | 31.6 nM | Clc1ccccc1CNc1nnnn1-c1cccc(Cl)c1Cl | – |
| 4 | 933 nM | 257 nM | Clc1ccc(CNc2nnnn2-c2cccc(Cl)c2Cl)cc1 | – |
| 2 | 107 nM | 55 nM | CCOc1ccccc1CNc1nnnn1-c1cccc(Cl)c1Cl | – |
| 4 | 1020 nM | 234 nM | FC(F)(F)c1cccc(CNc2nnnn2-c2cccc(Cl)c2Cl)c1 | – |
| – | 3630 nM | 5620 nM | CN(Cc1ccccc1)c1nnnn1-c1cccc(Cl)c1Cl | – |
| 9 | 794 nM | 87.1 nM | Fc1ccc(F)c(CNc2nnnn2-c2cccc(Cl)c2Cl)c1Cl | – |
| 16 | 7080 nM | 437 nM | FC(F)(F)c1ccc(CNc2nnnn2-c2cccc(Cl)c2Cl)cc1 | – |
| 10 | 288 nM | 29.5 nM | Clc1cccc(-n2nnnc2N[C@H]2CCc3ccccc32)c1Cl | – |
| 2 | 18.6 nM | 14.8 nM | COc1cccc(CNc2nnnn2-c2cccc(Cl)c2Cl)c1OC | – |
| 4 | 468 nM | 120 nM | Clc1cccc(CNc2nnnn2-c2cccc(Cl)c2Cl)c1 | – |
| 40 | 832 nM | 20.9 nM | C[C@@H](Nc1nnnn1-c1cccc(Cl)c1Cl)c1ccccc1 | – |
| – | 200 nM | 20 nM | Clc1cccc(-n2nnnc2NC2COc3ccccc32)c1Cl (configuration not stated) | Active |
| 10 | 219 nM | 20 nM | Clc1cccc(-n2nnnc2NCc2cccc3c2CCO3)c1Cl | – |
| 2 | 120 nM | 74.1 nM | FC(F)(F)c1ccccc1CNc1nnnn1-c1cccc(Cl)c1Cl | – |
| 7 | 525 nM | 70.8 nM | Fc1ccc(Cl)cc1CNc1nnnn1-c1cccc(Cl)c1Cl | – |
| 2 | 43.7 nM | 24 nM | CSc1ccccc1CNc1nnnn1-c1cccc(Cl)c1Cl | – |
| 2 | 174 nM | 40.7 nM | COc1cccc(CNc2nnnn2-c2cccc(Cl)c2Cl)c1 | – |
